Measured values as given in ChEMBL document CHEMBL3227917, “Structure-activity relationships of dimeric Catharanthus alkaloids. 2. Experimental antitumor activities of N-substituted deacetylvinblastine amide (vindesine) sulfates” (J Med Chem, 1979).

Assays:
[1] = Antitumor activity against mouse Gardner lymphosarcoma allografted in C3H mouse assessed as tumor growth inhibition at 0.20 mg/kg, ip administered daily for 8 to 10 days; format: functional; settings: route intraperitoneal, read-out: TGI
Procedure, shortened: (§1)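 Gardner lymphosarcoma in C3H mice; sulfate salts unless noted, given ip daily for 8–10 days, treatment starting 8 days after tumor implantation. Tumor growth inhibition scored as –, 0–25%; +, 26–50%; ++, 51–75%; +++, 76–100%; T, lethal to ≥5 of 10 animals per group. Average of one or more tests.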

CHO [2] = test: Mitotic arrest in CHO cells assessed as increase in cell accumulation at 0.002 ug/ml; format: functional, Cricetulus griseus
Procedure, shortened: (§2)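 Chinese hamster ovary cells in tissue culture, scored for mitotic arrest as increase in cells in mitotic arrest over control: +++, 40–50%; ++, 15–40%; +, 10–15%; ±, 7–10%; –, 3–7%. Cytotoxicity noted separately.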

P388/VCR [3] = test: Antitumor activity against mouse P388/VCR cells allografted in B6D2F1 mouse assessed as increase in host lifespan at 1.20 mg/kg, ip administered on days 1, 5 and 9; format: functional; settings: dose 1.2 mg/kg; route intraperitoneal
Procedure, shortened: (§3)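 P388/VCR leukemia in groups of 10 B6D2F1 mice, run at Lilly using the cell strain received from NCI. Sulfate salts given ip on days 1, 5 and 9. Read-out is percent increase in lifespan.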

P388/S [4] = test: Antitumor activity against mouse P388/S cells allografted in CD2F1 mouse assessed as increase in host lifespan at 1.08 mg/kg, ip administered on days 1, 5 and 9; format: functional; settings: route intraperitoneal
Procedure, shortened: (§4)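 Groups of eight male CD2F1 mice bearing P388 leukemia, run at NCI. Sulfate salts given ip on days 1, 5 and 9. Read-out is percent increase in lifespan.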

CHO [5] = test: Mitotic arrest in CHO cells assessed as increase in cell accumulation at 0.2 ug/ml; format: functional, Cricetulus griseus; procedure, shortened: as §2
[6] = Toxicity in iv dosed mouse assessed as lethality; format: organism-based; settings: in vivo
[7] = Antitumor activity against mouse P388/VCR/I/63 cells allografted in Dublin-CDF1 mouse assessed as day of host death at 0.7 mg/kg, ip administered on days 1, 5 and 9 (reference value: 10 days); format: functional; settings: route intraperitoneal
P388/VCR [8] = test: Antitumor activity against mouse P388/VCR cells allografted in B6D2F1 mouse assessed as increase in host lifespan at 0.90 mg/kg, ip administered on days 1, 5 and 9; format: functional; settings: dose 0.9 mg/kg; route intraperitoneal; procedure, shortened: as §3
P388/S [9] = test: Antitumor activity against mouse P388/S cells allografted in CD2F1 mouse assessed as increase in host lifespan at 0.648 mg/kg, ip administered on days 1, 5 and 9; format: functional; settings: route intraperitoneal; procedure, shortened: as §4
P388/VCR [10] = test: Antitumor activity against mouse P388/VCR cells allografted in B6D2F1 mouse assessed as increase in host lifespan at 0.60 mg/kg, ip administered on days 1, 5 and 9; format: functional; settings: dose 0.6 mg/kg; route intraperitoneal; procedure, shortened: as §3
Mus musculus [11] = test: Toxicity in CD2F1 mouse allografted with mouse P388/S cells at 3.00 mg/kg, ip administered on days 1, 5 and 9; format: organism-based; design: dose 3 mg/kg, route intraperitoneal; settings: in vivo
B16 [12] = test: Antitumor activity against mouse B16 cells allografted in C57BL/6 mouse assessed as prolongation of host survival at 1.20 mg/kg, ip administered on days 1,5 and 9; format: functional; settings: route intraperitoneal
Procedure, shortened: (§5)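 B16 melanoma cells (10⁶ inoculum) implanted ip in C57BL/6 mice; groups of 10. Sulfate salts unless noted, given ip on days 1, 5 and 9. Single test. Survival prolongation is expressed as percent versus controls, with survivors counted on day 60. Toxic means deaths of ≥5 of 10 animals before the first control death.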

P388/S [13] = test: Antitumor activity against mouse P388/S cells allografted in CD2F1 mouse assessed as increase in host lifespan at 1.80 mg/kg, ip administered on days 1, 5 and 9; format: functional; settings: dose 1.8 mg/kg; route intraperitoneal
Procedure, shortened: (§6)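 Groups of eight male CD2F1 mice, tested at the NCI. Compounds were given as sulfate salts, dosed in mg/kg ip on days 1, 5 and 9. Activity was read as percent increase in lifespan against the leukemia line.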

[14] = Antitumor activity against mouse P1534 cells allografted in DBA2 mouse assessed as tumor growth inhibition at 0.9 mg/kg, ip administered on days 1,5 and 9; format: functional; settings: route intraperitoneal, read-out: TGI
Procedure, shortened: (§7)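 P1534(J) leukemia implanted sc in DBA2 mice; agent given ip on days 1, 5 and 9 at 1.6, 1.2, 0.9 and 0.6 mg/kg in a single experiment. Activity scored as growth inhibition, –, 0–25%; +, 26–50%; ++, 51–75%; +++, 76–100%.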

P388/VCR [15] = test: Antitumor activity against mouse P388/VCR cells allografted in CD2F1 mouse assessed as increase in host lifespan at 1.08 mg/kg, ip administered on days 1, 5 and 9; format: functional; settings: route intraperitoneal; procedure, shortened: as §4
[16] = Antitumor activity against mouse P1534 cells allografted in DBA2 mouse assessed as tumor growth inhibition at 1.2 mg/kg, ip administered on days 1,5 and 9; format: functional; settings: route intraperitoneal, read-out: TGI; procedure, shortened: as §7
Mus musculus [17] = test: Toxicity in CD2F1 mouse allografted with mouse P388/VCR cells at 3.00 mg/kg, ip administered on days 1, 5 and 9; format: organism-based; design: dose 3 mg/kg, route intraperitoneal; settings: in vivo
P388/VCR [18] = test: Antitumor activity against mouse P388/VCR cells allografted in CD2F1 mouse assessed as increase in host lifespan at 1.80 mg/kg, ip administered on days 1, 5 and 9; format: functional; settings: dose 1.8 mg/kg; route intraperitoneal; procedure, shortened: as §6
[19] = Antitumor activity against mouse P388/VCR/I/63 cells allografted in Dublin-CDF1 mouse assessed as increase in host lifespan at 1.6 mg/kg, ip administered on days 1, 5 and 9; format: functional; settings: route intraperitoneal
[20] = Antitumor activity against mouse Gardner lymphosarcoma allografted in C3H mouse assessed as tumor growth inhibition at 0.05 mg/kg, ip administered daily for 8 to 10 days; format: functional; settings: route intraperitoneal, read-out: TGI; procedure, shortened: as §1
[21] = Antitumor activity against mouse Gardner lymphosarcoma allografted in C3H mouse assessed as tumor growth inhibition at 0.40 mg/kg, ip administered daily for 8 to 10 days; format: functional; settings: route intraperitoneal, read-out: TGI; procedure, shortened: as §1
P388/VCR [22] = test: Antitumor activity against mouse P388/VCR cells allografted in CD2F1 mouse assessed as increase in host lifespan at 0.648 mg/kg, ip administered on days 1, 5 and 9; format: functional; settings: route intraperitoneal; procedure, shortened: as §4
[23] = Antitumor activity against mouse P388/VCR/I/63 cells allografted in Dublin-CDF1 mouse assessed as day of host death at 1.6 mg/kg, ip administered on days 1, 5 and 9 (reference value: 10 days); format: functional; settings: route intraperitoneal
[24] = Antitumor activity against mouse P388/VCR/I/63 cells allografted in Dublin-CDF1 mouse assessed as increase in host lifespan at 1.0 mg/kg, ip administered on days 1, 5 and 9; format: functional; settings: route intraperitoneal
[25] = Antitumor activity against mouse Gardner lymphosarcoma allografted in C3H mouse assessed as tumor growth inhibition at 0.10 mg/kg, ip administered daily for 8 to 10 days; format: functional; settings: route intraperitoneal, read-out: TGI; procedure, shortened: as §1
CHO [26] = test: Mitotic arrest in CHO cells assessed as increase in cell accumulation at 0.02 ug/ml; format: functional, Cricetulus griseus; procedure, shortened: as §2
[27] = Antitumor activity against mouse P388/VCR/I/63 cells allografted in Dublin-CDF1 mouse assessed as increase in host lifespan at 0.7 mg/kg, ip administered on days 1, 5 and 9; format: functional; settings: route intraperitoneal
B16 [28] = test: Antitumor activity against mouse B16 cells allografted in C57BL/6 mouse assessed as prolongation of host survival at 0.90 mg/kg, ip administered on days 1,5 and 9; format: functional; settings: route intraperitoneal; procedure, shortened: as §5
[29] = Antitumor activity against mouse P388/VCR/I/63 cells allografted in Dublin-CDF1 mouse assessed as day of host death at 1.0 mg/kg, ip administered on days 1, 5 and 9 (reference value: 10 days); format: functional; settings: route intraperitoneal
[30] = Antitumor activity against mouse P1534 cells allografted in DBA2 mouse assessed as tumor growth inhibition at 0.6 mg/kg, ip administered on days 1,5 and 9; format: functional; settings: route intraperitoneal, read-out: TGI; procedure, shortened: as §7
[31] = Antitumor activity against mouse Gardner lymphosarcoma allografted in C3H mouse assessed as tumor growth inhibition at 0.30 mg/kg, ip administered daily for 8 to 10 days; format: functional; settings: route intraperitoneal, read-out: TGI; procedure, shortened: as §1
B16 [32] = test: Antitumor activity against mouse B16 cells allografted in C57BL/6 mouse assessed as prolongation of host survival at 0.60 mg/kg, ip administered on days 1,5 and 9; format: functional; settings: route intraperitoneal; procedure, shortened: as §5
[33] = Antitumor activity against mouse P1534 cells allografted in DBA2 mouse assessed as tumor growth inhibition at 1.6 mg/kg, ip administered on days 1,5 and 9; format: functional; settings: route intraperitoneal, read-out: TGI; procedure, shortened: as §7
[34] = Antitumor activity against mouse P1534 cells allografted in DBA2 mouse assessed as tumor growth inhibition at 0.20 mg/kg, ip administered daily for 8 to 10 days; format: functional; settings: route intraperitoneal, read-out: TGI
Procedure, shortened: (§8)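 P1534(J) leukemia implanted sc in DBA2 mice; sulfate salts dosed ip daily for 8–10 days. Growth inhibition scored –, 0–25%; +, 26–50%; ++, 51–75%; +++, 76–100%; T, lethal to ≥5 of 10 animals per group. Average of one or more tests.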

[35] = Antitumor activity against mouse P1534 cells allografted in DBA2 mouse assessed as tumor growth inhibition at 0.25 mg/kg, ip administered daily for 8 to 10 days; format: functional; settings: route intraperitoneal, read-out: TGI; procedure, shortened: as §8
[36] = Antitumor activity against mouse P1534 cells allografted in DBA2 mouse assessed as tumor growth inhibition at 0.30 mg/kg, ip administered daily for 8 to 10 days; format: functional; settings: route intraperitoneal, read-out: TGI; procedure, shortened: as §8
[37] = Antitumor activity against mouse P1534 cells allografted in DBA2 mouse assessed as tumor growth inhibition at 0.40 mg/kg, ip administered daily for 8 to 10 days; format: functional; settings: route intraperitoneal, read-out: TGI; procedure, shortened: as §8

SMILES	Activity (CHO [2]) [%]	Activity (P388/VCR [3]) [%]	Activity (P388/S [4]) [%]	Activity (CHO [5]) [%]	LD50 [6] [mg/kg]	Activity (P388/VCR [8]) [%]	Activity (P388/S [9]) [%]	Activity (P388/VCR [10]) [%]	Activity (Mus musculus [11])	Activity (P388/S [13]) [%]	Activity (P388/VCR [15]) [%]	Activity (Mus musculus [17])	Activity (P388/VCR [18]) [%]	Activity (P388/VCR [22]) [%]	Activity (CHO [26]) [%]	further results
CC[C@]1(O)C[C@H]2CN(CCc3c([nH]c4ccccc34)[C@@](C(=O)OC)(c3cc4c(cc3OC)N(C)[C@H]3[C@@](O)(C(=O)NCCSSCCNC(=O)[C@@]5(O)[C@H](O)[C@]6(CC)C=CCN7CC[C@@]8(c9cc([C@@]%10(C(=O)OC)C[C@@H]%11CN(CCc%12c%10[nH]c%10ccccc%12%10)C[C@](O)(CC)C%11)c(OC)cc9N(C)[C@@H]58)[C@@H]76)[C@H](O)[C@]5(CC)C=CCN6CC[C@]43[C@@H]65)C2)C1.O=S(=O)(O)O	3	22	96	15	6.9	54	129	35	Toxic	50	46	Toxic	33	50	10	inhibition in vivo at 0.2 mg/kg [1]: 51%; Activity [7]: 18.5 days; survival at 1.2 mg/kg (B16 [12]): 170%; inhibition in vivo at 0.9 mg/kg [14]: 51%; inhibition in vivo at 1.2 mg/kg [16]: 76%; Activity [19]: 145%; inhibition in vivo at 0.05 mg/kg [20]: 0%; inhibition in vivo at 0.4 mg/kg [21]: 76%; Activity [23]: 24.5 days; Activity [24]: 115%; inhibition in vivo at 0.1 mg/kg [25]: 0%; Activity [27]: 85%; survival at 0.9 mg/kg (B16 [28]): 170%; Activity [29]: 21.5 days; inhibition in vivo at 0.6 mg/kg [30]: 26%; inhibition in vivo at 0.3 mg/kg [31]: 76%; survival at 0.6 mg/kg (B16 [32]): 115%; inhibition in vivo at 1.6 mg/kg [33]: 76%
CC[C@]1(O)C[C@@H]2CN(CCc3c([nH]c4ccccc34)[C@@](C(=O)OC)(c3cc4c(cc3OC)N(C)[C@H]3[C@@](O)(C(=O)OC)[C@H](OC(C)=O)[C@]5(CC)C=CCN6CC[C@]43[C@@H]65)C2)C1.O=S(=O)(O)O [VINBLASTINE SULFATE]	3	10	96	40	10	9	75	9	Toxic	92	12	Toxic	17	17	15	inhibition in vivo at 0.2 mg/kg [34]: 0%; inhibition in vivo at 0.25 mg/kg [35]: 0%; inhibition in vivo at 0.3 mg/kg [36]: 0%; inhibition in vivo at 0.4 mg/kg [37]: 51%
